The values that follow come from ChEMBL document CHEMBL3400122, “8-(3-chloro-4-methoxybenzyl)-8H-pyrido[2,3-d]pyrimidin-7-one derivatives as potent and selective phosphodiesterase 5 inhibitors” (Bioorg Med Chem Lett, 2015).

Assay [1] concerns the target cGMP-specific 3',5'-cyclic phosphodiesterase (Canis lupus familiaris, UniProt O77746). The assay can be described thus: Inhibition of canine lung PDE5 using [3H]cGMP incubated for 30 mins by scintillation analysis. In short, it runs like this:
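Radiolabeled nucleotide method using PDE5 isolated from canine lung. Started with [³H]cGMP plus unlabeled cGMP, 37 °C for 30 min, stopped by boiling 1.5 min. Crotalus atrox venom step at 37 °C for 30 min, column separation, eluate counted by scintillation.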

Assay [2] deals with Corpus cavernosum. The assay can be described thus: Relaxation effect on phenylephrine-induced contractile response in isolated rabbit corpus cavernosum. The class given is functional. Particulars: Oryctolagus cuniculus. In short, it runs like this: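 Isolated rabbit corpus cavernosum strips in organ baths. High-KCl (120 mM) PSS contraction checked twice, then phenylephrine (5 × 10⁻⁶ M) gave a tonic contraction. Once stable, test compound (10⁻¹⁰–10⁻⁶ M) or vehicle added at 30 min intervals. EC30 derived from the logarithmic concentration–inhibition curve.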

Assay [3] can be described thus: Selectivity for bovine retina PDE6 to canine lung PDE5.

Bounds are passed on as bounds.

As usually defined, the IC50 is the point on the concentration scale where inhibition reaches its midpoint. A high value points to weaker potency. The compound `COc1ccc(CNc2nc(N3CCC[C@H]3CO)ncc2C(C)=O)cc1Cl` came in with an IC50 in assay [1] of 5.2 nM.

For orientation: EC30 means the concentration at which the effect reaches the 30% level. Turning to `CCCc1nn(C)c2c(=O)[nH]c(-c3cc(S(=O)(=O)N4CCN(C)CC4)ccc3OCC)nc12` [SILDENAFIL], the 30% effect level in assay [2] (EC30) was put at 8.7 nM.

On to `COc1ccc(CNc2nc(N3CCC[C@H]3CO)ncc2C(=O)c2ccccn2)cc1Cl`, for which 12 nM corresponded to half-maximal inhibition in assay [1] (IC50).

`COc1ccc(CNc2nc(N3CCC[C@H]3CO)ncc2C=O)cc1Cl`: it took 33 nM to reach half-maximal inhibition in assay [1] (IC50).

As for `COc1ccc(Cn2c(=O)cc(C)c3cnc(N4CCC[C@H]4CO)nc32)cc1Cl`, in assay [1], half-maximal inhibition (IC50) required 0.86 nM. Besides, in assay [3], the Selectivity ratio came to 2300. Further, the EC30 in assay [2] is 0.85 nM.

In assay [1], `COc1ccc(CNc2nc(N3CCC[C@H]3CO)ncc2C(=O)c2cc(OC)c(OC)c(OC)c2)cc1Cl` yielded an IC50 of 0.21 nM. The Ratio IC50 in assay [3] was found to be 5700. Moreover, the EC30 in assay [2] was greater than 100 nM.

Turning to `COc1ccc(Cn2c(=O)ccc3cnc(N4CCC[C@H]4CO)nc32)cc1Cl`, half-maximal inhibition in assay [1] (IC50) was put at 3.3 nM. For the same compound, the Selectivity ratio in assay [3] is 850. The EC30 in assay [2] stood at 2.2 nM.

In assay [1], `COc1ccc(Cn2c(=O)cc(CCN3CCOCC3)c3cnc(N4CCC[C@H]4CO)nc32)cc1Cl` showed an IC50 of 0.98 nM. For the same compound, in assay [3], the Selectivity ratio is 1600. In assay [2], the EC30 stood at 8.6 nM.

`COc1ccc(CNc2nc(N3CCC[C@H]3CO)ncc2C(=O)c2nccn2C)cc1Cl` yielded an IC50 in assay [1] of 12 nM.

In turn, `COc1ccc(Cn2c(=O)cc(-c3ccccn3)c3cnc(N4CCC[C@H]4CO)nc32)cc1Cl` showed an IC50 in assay [1] of 1.7 nM. Also, the Selectivity ratio in assay [3] turned out to be 1900.

As for `COc1ccc(Cn2c(=O)cc(-c3nccn3C)c3cnc(N4CCC[C@H]4CO)nc32)cc1Cl`, the IC50 in assay [1] worked out at 7.2 nM.

`COc1ccc(CNc2nc(N3CCC[C@H]3CO)ncc2C(=O)CCN2CCOCC2)cc1Cl`: the IC50 in assay [1] amounted to 2.9 nM.
